Reference: the RNAGym collection of RNA variant scans (doi:10.1126/science.aae0568)
Variants at the floor of the assay were thinned out.

B1: tRNA (parent)
chain: GUUCCGUUGGCGUAAUGGUAACGCGUCUCCCUCCUAAGGAGAAGACUGCGGGUUCGAGUCCCGUACGGAACG

Variants of: B1
Experiment: yeast fitness relative to wild type (ratio to wild type); higher = fitter; tRNA-Arg(CCU), competitive growth, 37 C, YPD
Procedure, shortened: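 Gene amplicons from the start population and from each of six end populations were read by 100-nucleotide paired-end sequencing. Those end populations came from pooled Saccharomyces cerevisiae strains carrying tRNA-Arg(CCU) gene variants at the native locus, competed in YPD at 37°C for 24 hours. Fitness relative to wild type was worked out from changes in genotype frequencies. Genotypes needed ≥ 100 starting reads, and estimates < 0.5 were set to 0.5.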

Row | Variant | yeast fitness
1 | G25A A42U A43C G44A C49A C55G | ≤ 0.5
2 | C24U C31U U54A | ≤ 0.5
3 | C24U G25C C46U G50C | ≤ 0.5
4 | C24U G58A C62U G63A | ≤ 0.5
5 | C24U C29G G38C A42C | ≤ 0.5
6 | C24U C34U G58A | ≤ 0.5
7 | C24U C61A | 0.612
8 | C24U C61G | 0.598
9 | C24U C61U | 0.881
10 | C24U U26G C61G | ≤ 0.5
11 | C24U C29U C31G | 0.806
12 | C24U C31U C49U | 0.874
13 | C24U A57C G68U | ≤ 0.5
14 | C24U U28G C33G C34U A36G A40G | 0.596
15 | G25A C27G | 0.78
16 | G25A C27A | 1.11
17 | C24U U32G A69C A70U | ≤ 0.5
18 | C24U C31G C61G | 0.513
19 | C24U C46G C49A C61U | ≤ 0.5
20 | C24U A45U G58A A65G | 0.794
21 | C24U C29G | 0.674

Row | Variant | yeast fitness
22 | C24U U26G A43G | 0.727
23 | G25A A45C | 0.957
24 | G25A A45G | 0.961
25 | C24U U59A C62A A69C | 0.552
26 | C24U A45G A57G | 0.787
27 | G25A C27G C46G C61A | ≤ 0.5
28 | C24U C29G C60U C66U | ≤ 0.5
29 | C24U C33A A40G | 0.513
30 | C24U A45C C61G | ≤ 0.5
31 | G25A C29U A45U G58C | 0.772
32 | C24U U59A C66U | 0.565
33 | G25A C27U U53C A70G | ≤ 0.5
34 | C24U U32C | 0.991
35 | C24U U32G | 0.584
36 | C24U U32A | 0.784
37 | C24U G44A U54C | 0.726
38 | C24U C31G C33U U59A C62U | ≤ 0.5
39 | G25A C29A A43C A57C | ≤ 0.5
40 | C24U C55G C66A | ≤ 0.5
41 | C24U C30A | 0.898
42 | C24U C30G | 0.836

Row | Variant | yeast fitness
43 | C24U G48C C62A | 0.579
44 | C24U C31U G68U | 0.544
45 | C24U A65U A69C | 0.564
46 | C24U U32C A36U A37G U54A | ≤ 0.5
47 | C24U G52A A57C | ≤ 0.5
48 | G25A A37C C62U | 0.924
49 | C24U U47C C62U | 0.803
50 | C24U C34U A57U C60U | ≤ 0.5
51 | C24U U35A A69U | 0.513
52 | C24U C49U U54G G67A | ≤ 0.5
53 | G25A C27G C60A A70U | ≤ 0.5
54 | G25A C29U A45U | 0.69
55 | G25A A42G U59C | ≤ 0.5
56 | G25A A40C C46U A69C | 0.764
57 | C24U G25A C30U C46A C55G C60A | ≤ 0.5
58 | C24U U26C A65C | 0.695
59 | C24U U64G | 0.691
60 | C24U U64A | 0.822
61 | C24U U64C | 0.925
62 | C24U U26G C30U G39C | ≤ 0.5
63 | G25A C31G A70G | 0.642

Row | Variant | yeast fitness
64 | C24U C31G | 0.845
65 | C24U C31U | 0.96
66 | C24U C30U G38C | 0.55
67 | C24U G52A | 0.871
68 | C24U C31A A43C G58C U64G | ≤ 0.5
69 | C24U C46U | 0.983
70 | C24U C46A | 0.925
71 | C24U C46G | 1.01
72 | G25A A40U C49U C60A G63A | 0.507
73 | C24U G41A | 0.926
74 | G25A C31A C62U | 0.586
75 | C24U A57C C61A A70G | ≤ 0.5
76 | G25A A45U A69U | 0.806
77 | C24U C66U A69C | 0.568
78 | C24U A69U | 0.99
79 | C24U A69C | 0.887
80 | C24U C29U C30A | 0.706
81 | C24U C30A C55U | ≤ 0.5
82 | C24U U26C G68A | 0.566
83 | G25A A69C | 1.02
84 | G25A A45G G50C A69C | 0.526
